Experimental data reported in ChEMBL document CHEMBL3098049, “Concise synthesis and biological evaluation of 2-Aroyl-5-amino benzo[b]thiophene derivatives as a novel class of potent antimitotic agents” (J Med Chem, 2013).
Activity calls are given as the source filed them. The calls are words filed in the database; no cut-off is given here.

Legend:
MNNG-HOS [1] = experiment: Antitumor activity against human MNNG-HOS cells xenografted in Balb/c-nu mouse assessed as reduction in tumor weight at 50 mg/kg, ip administered once every 3 days for 9 days measured after day 18; type: functional, organism-based; parameters: dose 50 mg/kg; settings: HOS-TE85
Procedure, shortened: (§1)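 MNNG/HOS osteosarcoma cells grown to exponential phase, suspended in FBS-free MEM (10⁷ cells/mL), 0.1 mL injected into back hypodermis of nude mice. At ~100 mm³, 12 mice randomised to three groups (vehicle, CA-4P in isotonic saline, test in 5% DMSO/olive oil). 50 mg/kg ip at 0.01 mL/g on days 0, 3, 6, 9. Tumour volume and body weight tracked; tumours excised and weighed day 18; […].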

HeLa [2] = experiment: Induction of apoptosis in human HeLa cells after 24 to 48 hrs by annexin-V-FITC/propidium iodide staining-based flow cytometric analysis; type: functional, cell-based
Procedure, shortened: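 HeLa cells treated 24 or 48 h, stained with annexin-V-FITC and PI, analysed by flow cytometry. Excitation 488 nm; emission 525 nm for FITC, 585 nm for PI. Gating separates live, early apoptotic, late apoptotic and necrotic cells. Mean of three independent experiments.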

HeLa [3] = experiment: Induction of mitochondrial ROS generation in human HeLa cells at 15 to 250 nM by H2-DCFDA staining-based flow cytometric analysis; type: functional, cell-based; settings: TDE = time-dependent effect
Procedure, shortened: (§2)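 HeLa cells incubated 24 or 48 h with compound, stained with H₂-DCFDA, and intracellular ROS measured by flow cytometry. Mean of three independent experiments.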

MNNG-HOS [4] = experiment: Antitumor activity against human MNNG-HOS cells xenografted in Balb/c-nu mouse assessed as tumor growth inhibition at 50 mg/kg, ip measured on day 18 relative to vehicle-treated control; type: functional; settings: HOS-TE85, ip, 432 h, route intraperitoneal, read-out: TGI; procedure, shortened: as §1
[5] = Selectivity ratio of IC50 for HUVEC to IC50 for human Molt4/C8 cells; type: ADME, cell-based; settings: HUVEC and Molt4/C8 cells, read-out: Ratio IC50
HeLa [6] = experiment: Downregulation of Xiap protein expression in human HeLa cells at 10 to 100 nM after 24 to 48 hrs by Western blot analysis; type: functional, cell-based
Procedure, shortened: (§3)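 HeLa cultures treated 24 or 48 h, washed in cold PBS, lysed 30 min at 0 °C, clarified at 15000g. 20 μg protein run on 7.5−15% gradient SDS-PAGE and blotted to PVDF. Primary antibodies 2 h at room temperature, peroxidase secondary 60 min, ECL detection. Membranes stripped and reprobed for β-actin as loading control.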

HeLa [7] = experiment: Induction of apoptosis in human HeLa cells assessed as PARP cleavage at 10 nM after 24 hrs by Western blot analysis; type: functional, cell-based; procedure, shortened: as §3
MNNG-HOS [8] = experiment: Cytotoxicity against human MNNG-HOS cells; type: functional, cell-based; settings: HOS-TE85
HeLa [9] = experiment: Downregulation of cdc25c protein expression in human HeLa cells at 10 to 100 nM after 24 to 48 hrs by Western blot analysis; type: functional, cell-based; procedure, shortened: as §3
Jurkat = experiment: Cell cycle arrest in human Jurkat cells assessed as accumulation at G2/M phase at 15 to 30 nM after 24 hrs by propidium iodide staining-based flow cytometric analysis relative to control; type: functional
Procedure, shortened: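 Jurkat cells treated for 24 h, fixed, PI-labelled and analysed by flow cytometry for cell-cycle phase distribution. Mean of three independent experiments.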

HeLa [10] = experiment: Cell cycle arrest in human HeLa cells assessed as accumulation at G2/M phase after 24 hrs by propidium iodide staining-based flow cytometric analysis; type: functional
Procedure, shortened: (§4)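 HeLa cells (5 × 10⁵) treated for 24 h. Harvested, fixed in 70% ethanol chilled to 0 °C, then suspended in RNase with 0.1% Triton X-100. DNA stained with PI, analysed by flow cytometry as DNA-content histograms. Mean of three independent experiments.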

[11] = Cytotoxicity against human CEM/0 cells assessed as growth inhibition after 48 hrs by coulter counting analysis; type: functional, cell-based; settings: CCRF-CEM
[12] = Selectivity ratio of IC50 for HUVEC to IC50 for mouse FM3A/0 cells; type: ADME, cell-based; settings: HUVEC and FM3A/0 cells, read-out: Ratio IC50
HeLa [13] = experiment: Induction of mitochondrial membrane depolarization in human HeLa cells after 24 to 48 hrs by JC-1 staining-based fluorescence assay; type: functional, cell-based
Procedure, shortened: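 HeLa cells treated 24 or 48 h, then stained with JC-1. Cells with depolarised mitochondria quantified by flow cytometry. Mean of three independent experiments.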

HeLa [14] = experiment: Induction of apoptosis in human HeLa cells assessed as caspase-3 cleavage at 10 to 100 nM after 24 to 48 hrs by Western blot analysis; type: functional, cell-based; procedure, shortened: as §3
[15] = Cytotoxicity against mouse FM3A/0 cells assessed as growth inhibition after 48 hrs by coulter counting analysis; type: functional, cell-based; settings: FM3A/0, 48 h
[16] = Selectivity ratio of IC50 for HUVEC to IC50 for mouse L1210 cells; type: ADME, cell-based; settings: HUVEC and L1210 cells, read-out: Ratio IC50
[17] = Cytotoxicity against human Molt4/C8 cells assessed as growth inhibition after 48 hrs by coulter counting analysis; type: functional, cell-based; settings: MOLT-4, 48 h
Procedure, shortened: (§5)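 Cells suspended at (3−5) × 10⁵ cells/mL and mixed 1:1 with compound dilutions. Incubated 48 h at 37 °C, counted with a Coulter counter. IC₅₀ = concentration inhibiting proliferation by 50%. Mean of at least three independent experiments.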

[18] = Selectivity ratio of IC50 for HUVEC to IC50 for human CEM/0 cells; type: ADME, cell-based; settings: HUVEC and CEM/0 cells, read-out: Ratio IC50
HeLa [19] = experiment: Effect on cyclin B protein expression in human HeLa cells at 10 to 100 nM after 24 to 48 hrs by Western blot analysis; type: functional, cell-based; procedure, shortened: as §3
HeLa [20] = experiment: Induction of mitochondrial ROS generation in human HeLa cells after 24 to 48 hrs by H2-DCFDA staining-based flow cytometric analysis; type: functional, cell-based; procedure, shortened: as §2
HeLa [21] = experiment: Cytotoxicity against human HeLa cells assessed as growth inhibition after 48 hrs by coulter counting analysis; type: functional, cell-based
HeLa [22] = experiment: Cell cycle arrest in human HeLa cells assessed as reduction in S phase up to 60 nM after 24 hrs by propidium iodide staining-based flow cytometric analysis; type: functional; procedure, shortened: as §4
HeLa [23] = experiment: Induction of DNA damage in human HeLa cells assessed as upregulation of gamma-H2A.X protein expression at 10 nM after 48 hrs by Western blot analysis; type: functional, cell-based; procedure, shortened: as §3
HeLa [24] = experiment: Induction of DNA damage in human HeLa cells assessed as upregulation of gamma-H2A.X protein expression at 100 nM after 24 hrs by Western blot analysis; type: functional, cell-based; procedure, shortened: as §3
[25] = target: Cyclin-dependent kinase 1 (Homo sapiens) (UniProt P06493); experiment: Decrease of cdc2 protein phosphorylation at Tyr15 in human HeLa cells at 10 to 100 nM after 24 to 48 hrs by Western blot analysis; type: cell-based; procedure, shortened: as §3
Chain of Cyclin-dependent kinase 1 (Homo sapiens) (P06493 whole entry, looked up): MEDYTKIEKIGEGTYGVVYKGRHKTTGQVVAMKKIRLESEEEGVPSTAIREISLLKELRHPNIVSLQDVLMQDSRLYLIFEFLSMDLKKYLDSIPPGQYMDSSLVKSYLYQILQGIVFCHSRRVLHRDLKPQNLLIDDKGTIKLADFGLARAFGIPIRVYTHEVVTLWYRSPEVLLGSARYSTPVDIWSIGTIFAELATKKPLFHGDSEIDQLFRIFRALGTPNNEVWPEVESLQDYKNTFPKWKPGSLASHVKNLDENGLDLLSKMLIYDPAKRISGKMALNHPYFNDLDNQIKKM

L1210 = experiment: Cytotoxicity against mouse L1210 cells assessed as growth inhibition after 48 hrs by coulter counting analysis; type: functional, cell-based; settings: L1210, 48 h; procedure, shortened: as §5
PBL = experiment: Cytotoxicity against resting phase of human PBL assessed as growth inhibition after 72 hrs by MTT assay; type: cell-based
Procedure, shortened: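 Human PBL from healthy donors were isolated on a density gradient, washed, and held overnight in RPMI-1640 with 10% FBS. For proliferating cultures, nonadherent cells were resuspended at 5 × 10⁵ cells/mL with 2.5 μg/mL PHA; resting PBL received no PHA. Cells were exposed to varying compound concentrations, and viability was read by MTT after 72 h. IC50 is the concentration reducing growth by 50%, as the mean of three independent experiments.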

In the case of `COc1cc(C(=O)c2cc3cc(N)cc(OC)c3s2)cc(OC)c1OC`, the Activity (MNNG-HOS [1]) is reported as “Active”, the Activity (HeLa [2]) is reported as “Dose-dependent effect” and the Activity (HeLa [3]) is reported as “tde”. For the same compound, the inhibition in vivo at 50 mg/kg (MNNG-HOS [4]) was 62%, the selectivity ratio [5] was 460 and the Activity (HeLa [6]) was “Active”. For the same compound, the Activity (HeLa [7]) was “Active”, the IC50 (MNNG-HOS [8]) was 1 nM and the Activity (HeLa [9]) was “Active”. For the same compound, the Activity (Jurkat) was 40%, the Activity (HeLa [10]) was “Dose-dependent effect” and the IC50 [11] was 4.1 nM. The selectivity ratio [12] was 460, the Activity (HeLa [13]) was “Dose-dependent effect” and the Activity (HeLa [14]) was “Active”. For the same compound, the IC50 [15] was 12 nM, the selectivity ratio [16] was 460 and the IC50 [17] was 2.6 nM. The selectivity ratio [18] was 460, the Activity (HeLa [19]) was “inactive” and the Activity (HeLa [20]) was “Dose-dependent effect”. The IC50 (HeLa [21]) was 8 nM, the Activity (HeLa [22]) was “Active” and the Activity (HeLa [23]) was “Active”. For the same compound, the Activity (HeLa [24]) was “Active”, the Activity [25] was “Active” and the IC50 (L1210) was 5 nM. It also gave an IC50 (PBL) of 24.7 µM.
